High-throughput results from PubChem BioAssay.
In the library only some 2% were active in any assay of this set; here they are far more common.
CDK5 p35 inh: blocks human CDK5/p35 kinase activity. 0.01% of 330,000 active. Recombinant CDK5/p35, ADP-Glo luminescence, 60 min. inhibition, % at 10 µM;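 active = highest replicate inhibition of at least 50% and at least 75% of replicates reaching 50%; inconclusive = only one of the two criteria met; inactive = both criteria failed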
Target sequence (Q00535 whole entry, looked up): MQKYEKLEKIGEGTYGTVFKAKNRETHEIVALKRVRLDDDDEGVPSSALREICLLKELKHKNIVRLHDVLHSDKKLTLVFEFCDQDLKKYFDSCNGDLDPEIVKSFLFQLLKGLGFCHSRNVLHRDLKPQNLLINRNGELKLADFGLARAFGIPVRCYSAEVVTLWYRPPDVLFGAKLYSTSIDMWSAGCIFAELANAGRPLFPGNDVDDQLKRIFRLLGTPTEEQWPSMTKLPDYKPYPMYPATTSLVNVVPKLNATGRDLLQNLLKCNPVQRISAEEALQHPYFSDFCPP
Target sequence (Q15078 whole entry, looked up): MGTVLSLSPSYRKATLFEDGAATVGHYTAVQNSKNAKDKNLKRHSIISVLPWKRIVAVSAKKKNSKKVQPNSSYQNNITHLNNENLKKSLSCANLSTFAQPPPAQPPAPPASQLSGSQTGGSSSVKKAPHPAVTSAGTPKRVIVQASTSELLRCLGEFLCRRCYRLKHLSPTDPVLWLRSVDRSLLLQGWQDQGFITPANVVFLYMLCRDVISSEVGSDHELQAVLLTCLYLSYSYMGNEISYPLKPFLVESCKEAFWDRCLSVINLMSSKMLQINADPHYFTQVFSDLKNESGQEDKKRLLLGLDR
SR-BI HDL uptake: inhibitors of mouse SR-BI mediated HDL lipid uptake; Q61009; ldlA[mSR-BI] CHO cells, DiI-HDL uptake fluorescence, 3 h; inhibition, % at 12.5 µM; 0.96% of 320,000 active;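 active = mean replicate inhibition of at least 70% and a set share of replicates each scoring 70 or more; inconclusive = meets just one of the two criteria; inactive = fails both criteria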
dFosB act-1: activators of mouse delta FosB homodimer; P13346; 0.99% of 340,000 active; activation, % at 25 µM; purified delta FosB, TAMRA-CDK5 oligo fluorescence polarization; percent of positive-control signal above neutral wells;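 active = mean activation above about 17%, with every replicate also reaching it, limit read from the data, passing the limit was not always enough; inconclusive = only one of the two conditions met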
SR-BI uptake up: SR-BI HDL lipid transfer activation; AID 504775; CHO ldlA[mSR-BI] cells, DiI-HDL uptake fluorescence, 3 h; 100 = double the neutral-control signal; activation, % at 12.5 µM; 0.096% of 320,000 active;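 active = mean replicate activation of at least 60% and every replicate at or above 60%; inconclusive = mean or all-replicate condition met, but not both; inactive = mean below 60% and not all replicates reaching 60%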
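Material: SR-BI-overexpressing, LDLR-lacking CHO cells | Dosing: Single compound concentration, delivered by pin transfer | Probe or stimulus: Labelled HDL, 10 µg/mL | Signal: Bottom-read cell fluorescence after medium removal, ex 550/em 595 nm | Schedule: 3 h, 37 °C | Evaluation: HDL uptake via cellular fluorescence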
dFosB act-2: activators of mouse delta FosB homodimer DNA binding. shares compounds with dFosB act-1. purified delta FosB, TAMRA-CDK5 oligo fluorescence polarization; normalised: neutral wells 0, positive control 100. activation, % at 24.9 µM. 2,400 tested, under 10 active. AID 588690;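 active = highest replicate activation at or above 34% and every replicate reaching that threshold; inconclusive = meets only one of the two criteria; inactive = meets neither criterion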;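 note: higher polarization means more probe DNA bound by delta FosB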
Each line names hits and unclear results; the compound was inactive in the other large screens (follow-up assays come after a bar, where shown).

O=C(Nc1nccs1)c1cn(-c2ccccc2)nc1-c1ccncc1	dFosB act-1 36 | dFosB act-2 inactive
Cc1ccccc1Nc1nc(N)c2ccccc2n1	none
COc1cccc(NC(=O)Nc2nnc(CC(=O)NCc3ccccc3)s2)c1	dFosB act-1 39 (no result: SR-BI HDL uptake, SR-BI uptake up) | dFosB act-2 inactive
NC(=O)c1nsc(C(=O)N(c2cccc(F)c2)C(C(=O)NCC2CCCO2)c2cccs2)c1N (stereo not drawn)	none
COC(=O)COc1ccc2oc(=O)cc(-c3cc4cccc(OC)c4o3)c2c1	dFosB act-1 52 | dFosB act-2 inactive
O=C1COc2ccc(C(=O)CSc3nnc(Cc4ccccc4)o3)cc2N1	none
Cn1c(SCC(=O)c2ccc3c(c2)NC(=O)CO3)nc2ccccc21	dFosB act-1 39 | dFosB act-2 inactive
Cc1nnc(SCC(=O)Nc2ccc(S(N)(=O)=O)cc2)n(N)c1=O	none
O=C(O)CCCNC(=O)c1nn(Cc2ccccc2)c(=O)c2ccccc12	none
Nc1ccc(S(=O)(=O)Nc2nccc(/C=C/c3ccccc3F)n2)cc1	dFosB act-1 26 | dFosB act-2 inactive
Cc1ccc(S(=O)(=O)N2CCCCC2)cc1C(=O)OCC(=O)N1c2ccccc2NC(=O)C1(C)C	none
O=C(Nc1ccc(-c2nc3ccc(NC(=O)c4cccs4)cc3[nH]2)cc1)c1cccs1	dFosB act-1 47 | dFosB act-2 inactive
CCOc1ccc(NS(=O)(=O)c2ccc(C(=O)N3CCC3)cc2)cc1	none
CCN1CCN(c2c(C=O)c(Cl)nc3ccc(OC)cc23)CC1	dFosB act-1 27 | dFosB act-2 inactive
COc1cc2c(cc1OC)-c1cc3ccc(OC)c(OC)c3c[n+]1CC2	dFosB act-1 28 | dFosB act-2 inactive
COc1cc2c3nnc(-c4ccc(F)cc4)c-3cn(Cc3ccc(C)cc3)c2cc1OC	dFosB act-1 inconclusive
O=C(Nc1ccc(Br)cc1)c1ccc(F)c(S(=O)(=O)N2CCN(c3ccccn3)CC2)c1	none
Cc1cccc(C(=O)Nc2cccc(C(=O)Nc3cc(C)ccn3)c2)c1	none
Nc1nc(CCOc2ccc(F)cc2)cs1	none
O=C(O)C=C(Br)Br	none
Cc1ccc(C)c(NC(=O)C2CC3c4ccccc4C2c2ccccc23)c1 (stereo not drawn)	dFosB act-1 40 | dFosB act-2 inactive
O=C(Cn1ncn2c(cc3ccccc32)c1=O)NCCCc1ccccc1	dFosB act-1 48 | dFosB act-2 inactive
O=C(c1ccc(F)cc1F)N1CCN(c2ccccn2)CC1	none (no result: SR-BI HDL uptake, SR-BI uptake up)
FC(F)(F)c1ccc(C2Nc3cccc4cccc(c34)N2)cc1	none
COc1ccc(-c2nn(-c3ccccc3)cc2C(=O)Nc2nccs2)cc1	none
O=C(O)c1[nH]c2ccc(Cl)cc2c1CC(=O)N1CCN(C(=O)c2ccco2)CC1	none
CCn1cc(C(=O)NP(=O)(Nc2ccc(C)cc2)Nc2ccc(C)cc2)c2ccccc21	dFosB act-1 36, SR-BI uptake up 165 | dFosB act-2 inactive
COc1cccc(N(CC(=O)NC2CCCCC2)C(=O)CCC(=O)Nc2nccs2)c1	none
O=[N+]([O-])c1ccccc1S(=O)(=O)Nc1ccc(-c2ccc3nncn3n2)cc1	none
O=C(COc1ccc2ccccc2c1)NC1=NCCS1	dFosB act-1 54 | dFosB act-2 inactive
COc1ccccc1C(CNC(=O)C(C)Oc1ccc(Br)cc1)N1CCCC1 (stereo not drawn)	none
COc1cccc(NC(=O)C2CCN(S(=O)(=O)c3ccc4[nH]c(=O)ccc4c3)CC2)c1	none
O=C(Nc1cccc(-n2cnnn2)c1)c1cc2ccccc2o1	dFosB act-1 37 | dFosB act-2 inactive
CC(C)Cc1nnc(NC(=O)CSc2nc(-c3ccccc3)cc(=O)[nH]2)s1	dFosB act-1 49 | dFosB act-2 inactive
Clc1cccc(CNc2nc(-c3cccnc3)nc3ccccc23)c1	dFosB act-1 55 (no result: SR-BI HDL uptake, SR-BI uptake up) | dFosB act-2 inactive
O=C(NNc1ccccc1[N+](=O)[O-])Nc1ccccc1	none
Cc1cccc(NC(=O)c2cc3c(=O)n4ccccc4nc3s2)c1	dFosB act-1 16 | dFosB act-2 inactive
COC(=O)CSc1nc(-c2ccc(F)cc2)cc(C(F)(F)F)n1	none
c1ccc(-c2cn(-c3ccccc3)c3ncnc(N4CCCCC4)c23)cc1	none
CCOC(=O)C1CCCN(S(=O)(=O)CCNC(=O)c2ccc(F)cc2)C1 (stereo not drawn)	none
COc1ccc(C2C(C#N)=C(N)Oc3cc(O)ccc32)cc1OC (stereo not drawn)	none
COc1ccccc1NC(=O)Nc1nnc(CC(=O)Nc2cccc(C)c2)s1	dFosB act-1 32 (no result: SR-BI HDL uptake, SR-BI uptake up) | dFosB act-2 inactive
COc1ccc(Nc2nc(N3CCCCC3)c3ccccc3n2)cc1	none
COc1ccc(C(=O)Nc2ccccc2C(=O)NC(Cc2ccc(O)cc2)C(=O)NNC(=O)c2ccc(C)cc2)cc1 (stereo not drawn)	dFosB act-1 100 | dFosB act-2 inactive
O=C(CSc1nc2ccc(Cl)cc2[nH]1)NC1CCCc2ccccc21 (stereo not drawn)	dFosB act-1 19 | dFosB act-2 inactive
CC(OC(=O)c1cc(-c2cccnc2)nc2ccccc12)C(=O)Nc1ccc2ccccc2c1 (stereo not drawn)	dFosB act-1 44 | dFosB act-2 inactive
NC(=O)c1cc(-c2ccccc2)nc2ccc(Br)cc12	dFosB act-1 23 | dFosB act-2 inactive
N#Cc1c(NCCN)nc(-c2ccco2)c2c1CCCC2	dFosB act-1 26 | dFosB act-2 inactive
COc1ccccc1NC(=O)Nc1nc(CC(=O)Nc2ccc(F)cc2)cs1	dFosB act-1 27 | dFosB act-2 inactive
CCn1cc(C(=O)C(F)(F)F)c2ccccc21	none
Cc1cccc(CCNC(=O)Cn2ncc3c([nH]c4ccccc43)c2=O)c1	dFosB act-1 inconclusive
O=C1COc2ccc(C(=O)CSc3nnc(NCc4ccccc4)s3)cc2N1	dFosB act-1 43 (no result: SR-BI HDL uptake, SR-BI uptake up) | dFosB act-2 inactive
CCc1ccc(NC(=O)CSc2nc3ncc(Br)cc3[nH]2)cc1	dFosB act-1 19 | dFosB act-2 inactive
Cc1cc(=O)[nH]c(SCC(=O)Nc2nnc(CC(C)C)s2)n1	none
Cc1nnn(-c2nonc2N)c1C(=O)N/N=C/c1cccc2ccccc12	none
CCOC(=O)c1sc(NC(=O)CCc2ccc(OC)cc2)nc1C	dFosB act-1 25 (no result: SR-BI HDL uptake, SR-BI uptake up) | dFosB act-2 inactive
O=C(Nc1ccccc1Br)c1cc[n+]([O-])cc1	none (no result: SR-BI HDL uptake, SR-BI uptake up)
COc1cccc2cc(-c3cc(=O)oc4ccc(OCC(C)=O)cc34)oc12	none
